Source: PubChem
Only some compounds are listed: those with a hit (about 1.9% of all), similar ones and a draw of the others.
HIV Rev-RRE inh: inhibitors of HIV-1 Rev-RRE RNA interaction | hit rate 0.79% among 97,000 | Rev peptide-RRE RNA binding, FRET | inhibition, % at 8 µM | AID 704 | P05866;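 active = inhibition above the screen-wide mean plus 3 SD, cut at about 35% in these data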
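Test system – labelled RRE RNA duplex and labelled Rev peptide · Signal – fluorescein-to-Cy5 FRET, 480 nm excitation · Evaluation – % inhibition of FRET ratio versus controls · Benchmarks – DMSO low control, neomycin B high control · Incubation – 5 min RNA-compound premix plus 15 min binding step, 25 °C · Medium – HEPES pH 7.5 salt buffer with EDTA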
LYP act: increases human PTPN22 phosphatase activity; activation, % at 2 µM; AID 697; recombinant LYP, DiFMUP fluorescence; 0 = plate median, 100 = signal doubled; hit rate 0.11% among 96,000;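 active = activation at 2 µM above a set limit, the mean plus 5 SD, cut at about 37% in these data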
Target sequence (Q9Y2R2 whole entry, looked up): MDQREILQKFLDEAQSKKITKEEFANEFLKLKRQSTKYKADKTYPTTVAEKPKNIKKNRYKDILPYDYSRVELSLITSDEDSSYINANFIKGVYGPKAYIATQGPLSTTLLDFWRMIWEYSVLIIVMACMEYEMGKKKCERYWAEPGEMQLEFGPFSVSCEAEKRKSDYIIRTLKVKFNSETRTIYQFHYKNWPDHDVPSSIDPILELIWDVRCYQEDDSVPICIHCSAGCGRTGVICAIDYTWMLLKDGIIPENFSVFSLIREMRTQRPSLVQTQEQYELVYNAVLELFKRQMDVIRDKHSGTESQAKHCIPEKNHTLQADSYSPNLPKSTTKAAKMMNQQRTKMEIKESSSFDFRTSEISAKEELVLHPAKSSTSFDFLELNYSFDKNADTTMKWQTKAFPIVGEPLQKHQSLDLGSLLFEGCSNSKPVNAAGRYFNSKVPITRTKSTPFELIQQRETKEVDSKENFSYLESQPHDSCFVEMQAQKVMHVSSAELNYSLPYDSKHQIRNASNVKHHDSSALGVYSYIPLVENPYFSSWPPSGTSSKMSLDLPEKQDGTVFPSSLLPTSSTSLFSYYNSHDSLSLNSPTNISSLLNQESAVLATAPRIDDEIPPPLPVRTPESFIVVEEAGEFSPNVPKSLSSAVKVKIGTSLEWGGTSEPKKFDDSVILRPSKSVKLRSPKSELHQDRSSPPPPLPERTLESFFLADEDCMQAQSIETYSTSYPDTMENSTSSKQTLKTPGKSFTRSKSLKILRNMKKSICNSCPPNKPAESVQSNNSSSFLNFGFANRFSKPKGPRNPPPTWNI
EphB4 antag: blocks human EphB4 binding to ephrin-B2 | P54760 | EphB4 LBD / TNYL-RAW-Alexa532 peptide, fluorescence polarization | inhibition, % at 7 µM | hit rate 0.15% among 97,000;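 active = inhibition above the screen-wide mean inhibition plus 3 SD, cut at about 15% in these data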
PTPN22 inh 2: LYP (human) phosphatase inhibition; Q9Y2R2; recombinant LYP catalytic domain, DiFMUP fluorescence; inhibition, % at 2 µM; hit rate 0.21% among 96,000;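 active = inhibition at 2 µM at or above a set limit, the screen mean plus 3 SD, cut at about 24% in these data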
FAK blocker: blocks human focal adhesion kinase activity; inhibition, %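 (tested at 7 µM)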; biochemical FAK kinase activity assay; hit rate 0.84% among 97,000; in the data active = inhibition above about 19%
Of the large screens only hits and unclear results are named; the others gave an inactive call; [ ] = dose if it differs, or a comment.

CC(C)(C)C(=O)NC1CCN(S(=O)(=O)c2ccc(C(F)(F)F)cc2)CC1	none
CCOc1ccccc1C1C(C#N)=C(N)SC(N)=C1C#N	HIV Rev-RRE inh 36.9
C=CCn1cc(/C=N\NC(=O)c2cc3c(ccc4ccccc43)o2)c2ccccc21	none
Cc1sc2nc(CN(C(=O)NC3CCCCC3)C3CCCCC3)[nH]c(=O)c2c1C	none
CCc1c(C)sc(NC(=O)CC#N)c1C#N	HIV Rev-RRE inh 37.2
COc1cc(CNCCc2c[nH]c3ccccc23)ccc1OCc1ccc(F)cc1	none
Cc1cc(=O)n(CC(C)C)c(O)c1C#N	EphB4 antag 16.6
CCCC1C2CN(C(C)C)CC=C2C(C#N)=C(N)C1(C#N)C#N (configuration not stated)	HIV Rev-RRE inh 70
Cc1cccc(C)c1N/C=C/c1onc(C)c1[N+](=O)[O-]	none
Cc1cccc(NC(=S)NC2CC3CCCC(C2)N3Cc2cccs2)c1 (configuration not stated)	none
COc1ccc(-c2ccc3c(N)c(C(=O)c4cccc(OC)c4)sc3n2)cc1	HIV Rev-RRE inh 54.6
Cn1c(=O)oc2cc(S(=O)(=O)NCC3CCCO3)ccc21 (configuration not stated)	HIV Rev-RRE inh 53
CCSC1=N/C(=C\c2ccc(C(=O)O)cc2)C(=O)S1	none
CSc1nsc(/C=C/Nc2ccc(C)cc2)c1C#N	HIV Rev-RRE inh 57.6
COC(=O)c1cc(NC(=O)c2ccccc2)c(=O)oc1C/C=N\OCc1ccc(Cl)cc1Cl	HIV Rev-RRE inh 48.0
Cc1nnc(N2C(=O)C(O)=C(C(=O)c3ccco3)C2c2ccc(F)cc2)s1 (configuration not stated)	HIV Rev-RRE inh 52.3
CCOc1ccc(NC(=O)CN(c2cccc(C(F)(F)F)c2)S(C)(=O)=O)cc1	none
CCCn1nc(-c2ccccc2)c2nc3ccccc3nc21	HIV Rev-RRE inh 94.1[fluorescence artefact?]
Cc1nn(C(=O)c2c([N+](=O)[O-])cnn2C)c(C)c1Cl	none
COc1ccc(NC(=O)CSc2nnc(CCC(=O)Nc3ccc(C)c(Cl)c3)n2C)cc1	none
CCCCCc1c(C)nc(N2CCOCC2)[nH]c1=O	none
O=S(=O)(Nc1nc2ccc(S(=O)(=O)N3CCCCC3)cc2s1)c1ccccc1	none
O=C(CN1C(=O)c2ccccc2S1(=O)=O)N1CCN(Cc2ccc3c(c2)OCO3)CC1	none
N#CC1=C(N)SC(N)=C(C#N)C1c1ccc(C(F)(F)F)cc1	HIV Rev-RRE inh 41.8
CC1Cc2ccccc2N1Cc1nc2cc(C(F)(F)F)ccc2c(=O)[nH]1 (configuration not stated)	none
CCC1(C)Cc2ccccc2-c2nc3n(c(=O)c21)CC(C(=O)O)S3 (configuration not stated)	none
Cc1nnc(N2C(=O)C(O)=C(C(=O)c3ccco3)C2c2ccc(C(C)(C)C)cc2)s1 (configuration not stated)	HIV Rev-RRE inh 92.2[fluorescence artefact?]
Cc1ccc(N2C(=O)C3C(C2=O)C(C(=O)c2ccc(Cl)cc2)N2CCCC32)cc1 (configuration not stated)	HIV Rev-RRE inh 62.3
CCn1c2ccccc2c2cc(NS(=O)(=O)c3ccccc3C)ccc21	none
CSc1nnc(C)c(/C=C/Nc2ccc(Cl)cc2)n1	HIV Rev-RRE inh 41.9
O=C(NCCCN1CCCC1=O)NC12CC3CC(CC(C3)C1)C2	EphB4 antag 16
Cc1cccc(CNC(=O)c2ccccc2N)c1	none
COc1ccc(C(=O)Nc2cc(C)c3c(=O)oc4ccccc4c3n2)cc1	none
CCOc1ccc(NC(=O)CCn2c(=O)[nH]c3ccsc3c2=O)cc1	none
Cc1ccc(CNC(=O)c2ccccc2N)cc1	PTPN22 inh 2 59.7
O=C(c1ccco1)N1CCN(C(=O)c2cc(-c3ccccn3)nc3ccccc23)CC1	none
CCn1nc(-c2ccccc2)c2nc3ccccc3nc21	HIV Rev-RRE inh 89.9[fluorescence artefact?]
Cc1c(C(=O)/C=C/c2cccs2)oc2ccc(F)cc12	none
Cn1c(-c2c(N)n(CCCc3ccccc3)c3nc4ccccc4nc23)nc2ccccc21	HIV Rev-RRE inh 45
COc1ccc2nc(C)cc(SCC(=O)O)c2c1	none
Cc1cc(C(=O)O)c(C)n1-c1ccccc1	none
CN(C1=NC(=O)C(CC(=O)Nc2ccc(Br)cc2)S1)c1ccc(O)cc1 (configuration not stated)	none
Cc1cc(-n2ccnc2)n2c(nc3ccccc32)c1C#N	none
Cc1onc(-c2ccccc2)c1C(=O)Nc1ccc(S(=O)(=O)NC2=NCCCCC2)cc1	EphB4 antag 20.3
